Results as given in ChEMBL document CHEMBL3407460, “Synthesis of novel thiazole-based 8,9-dihydro-7H-pyrimido[4,5-b][1,4]diazepines as potential antitumor and antifungal agents” (2015).

What was measured:
Type in all cases: functional
[1] = Antitumor activity against human HOP92 cells after 48 hrs by Sulforhodamine B assay; conditions: HOP-92, 48 h; for CC50: read-out: LC50 (the source's name)
Procedure, shortened: (§1)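 NCI 60-cell-line screen. Secondary five-dose test at 100, 10, 1.0, 0.1 and 0.01 µM with continuous drug exposure for 48 h. Cell growth was estimated by sulforhodamine B protein staining. […] LC50 was also reported.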

[2] = Antitumor activity against human PC3 cells after 48 hrs by Sulforhodamine B assay; conditions: PC-3, 48 h; for CC50: read-out: LC50 (the source's name); procedure, shortened: as §1
MDA-MB-435 = test: Antitumor activity against human MDA-MB-435 cells after 48 hrs by Sulforhodamine B assay; conditions: MDA-MB-435, 48 h; for CC50: read-out: LC50 (the source's name); procedure, shortened: as §1
[3] = Antitumor activity against human Hs 578T cells after 48 hrs by Sulforhodamine B assay; conditions: for CC50: read-out: LC50 (the source's name); procedure, shortened: as §1
NCI-H522 = test: Antitumor activity against human NCI-H522 cells after 48 hrs by Sulforhodamine B assay; conditions: NCI-H522, 48 h; for CC50: read-out: LC50 (the source's name); procedure, shortened: as §1
M14 = test: Antitumor activity against human M14 cells after 48 hrs by Sulforhodamine B assay; conditions: M14, 48 h; for CC50: read-out: LC50 (the source's name); procedure, shortened: as §1
SNB-19 = test: Antitumor activity against human SNB19 cells after 48 hrs by Sulforhodamine B assay; conditions: SNB-19, 48 h; procedure, shortened: as §1
A549 = test: Antitumor activity against human A549 cells after 48 hrs by Sulforhodamine B assay; conditions: A549, 48 h; for CC50: read-out: LC50 (the source's name); procedure, shortened: as §1
HOP-62 = test: Antitumor activity against human HOP62 cells after 48 hrs by Sulforhodamine B assay; conditions: HOP-62, 48 h; procedure, shortened: as §1
SNB-75 = test: Antitumor activity against human SNB75 cells after 48 hrs by Sulforhodamine B assay; conditions: SNB-75, 48 h; procedure, shortened: as §1
[4] = Antitumor activity against human COLO205 cells after 48 hrs by Sulforhodamine B assay; conditions: COLO 205, 48 h; for CC50: read-out: LC50 (the source's name); procedure, shortened: as §1
[5] = Antitumor activity against human RPMI8226 cells after 48 hrs by Sulforhodamine B assay; conditions: RPMI-8226, 48 h; procedure, shortened: as §1
MCF7 = test: Antitumor activity against human MCF7 cells after 48 hrs by Sulforhodamine B assay; conditions: MCF7, 48 h; for CC50: read-out: LC50 (the source's name); procedure, shortened: as §1
KM12 = test: Antitumor activity against human KM12 cells after 48 hrs by Sulforhodamine B assay; conditions: KM12, 48 h; for CC50: read-out: LC50 (the source's name); procedure, shortened: as §1
NCI-H460 = test: Antitumor activity against human NCI-H460 cells after 48 hrs by Sulforhodamine B assay; conditions: NCI-H460, 48 h; procedure, shortened: as §1
HL-60(TB) = test: Antitumor activity against human HL-60(TB) cells after 48 hrs by Sulforhodamine B assay; conditions: HL-60, 48 h; for CC50: read-out: LC50 (the source's name); procedure, shortened: as §1
[6] = Antitumor activity against human MOLT4 cells after 48 hrs by Sulforhodamine B assay; conditions: MOLT-4, 48 h; procedure, shortened: as §1
DU-145 = test: Antitumor activity against human DU145 cells after 48 hrs by Sulforhodamine B assay; conditions: DU-145, 48 h; for CC50: read-out: LC50 (the source's name); procedure, shortened: as §1
[7] = Antitumor activity against human BT549 cells after 48 hrs by Sulforhodamine B assay; conditions: BT-549, 48 h; for CC50: read-out: LC50 (the source's name); procedure, shortened: as §1
Malme-3M = test: Antitumor activity against human MALME-3M cells after 48 hrs by Sulforhodamine B assay; conditions: for CC50: read-out: LC50 (the source's name); procedure, shortened: as §1
IGROV-1 = test: Antitumor activity against human IGROV1 cells after 48 hrs by Sulforhodamine B assay; conditions: IGROV-1, 48 h; for CC50: read-out: LC50 (the source's name); procedure, shortened: as §1
K562 = test: Antitumor activity against human K562 cells after 48 hrs by Sulforhodamine B assay; conditions: K562, 48 h; for CC50: read-out: LC50 (the source's name); procedure, shortened: as §1
[8] = Antitumor activity against human OVCAR8 cells after 48 hrs by Sulforhodamine B assay; conditions: OVCAR-8, 48 h; procedure, shortened: as §1
[9] = Antitumor activity against human HCC2998 cells after 48 hrs by Sulforhodamine B assay; conditions: HCC 2998, 48 h; for CC50: read-out: LC50 (the source's name); procedure, shortened: as §1
SR = test: Antitumor activity against human SR cells after 48 hrs by Sulforhodamine B assay; conditions: for CC50: read-out: LC50 (the source's name); procedure, shortened: as §1
[10] = Antitumor activity against human HCT15 cells after 48 hrs by Sulforhodamine B assay; conditions: HCT-15, 48 h; for CC50: read-out: LC50 (the source's name); procedure, shortened: as §1
[11] = Antitumor activity against human OVCAR5 cells after 48 hrs by Sulforhodamine B assay; conditions: OVCAR-5, 48 h; procedure, shortened: as §1
CCRF-CEM = test: Antitumor activity against human CCRF-CEM cells after 48 hrs by Sulforhodamine B assay; conditions: for CC50: read-out: LC50 (the source's name); procedure, shortened: as §1
SK-MEL-28 = test: Antitumor activity against human SK-MEL-28 cells after 48 hrs by Sulforhodamine B assay; conditions: SK-MEL-28, 48 h; procedure, shortened: as §1
[12] = Antitumor activity against human OVCAR3 cells after 48 hrs by Sulforhodamine B assay; conditions: OVCAR-3, 48 h; for CC50: read-out: LC50 (the source's name); procedure, shortened: as §1
[13] = Antitumor activity against human UACC257 cells after 48 hrs by Sulforhodamine B assay; conditions: UACC-257, 48 h; for CC50: read-out: LC50 (the source's name); procedure, shortened: as §1
MDA-MB-231 = test: Antitumor activity against human MDA-MB-231 cells after 48 hrs by Sulforhodamine B assay; conditions: MDA-MB-231, 48 h; procedure, shortened: as §1
SW-620 = test: Antitumor activity against human SW620 cells after 48 hrs by Sulforhodamine B assay; conditions: SW-620, 48 h; for CC50: read-out: LC50 (the source's name); procedure, shortened: as §1
[14] = Antitumor activity against human UACC62 cells after 48 hrs by Sulforhodamine B assay; conditions: UACC-62, 48 h; procedure, shortened: as §1
[15] = Antitumor activity against human SF539 cells after 48 hrs by Sulforhodamine B assay; conditions: SF-539, 48 h; for CC50: read-out: LC50 (the source's name); procedure, shortened: as §1
SK-MEL-5 = test: Antitumor activity against human SK-MEL-5 cells after 48 hrs by Sulforhodamine B assay; conditions: SK-MEL-5, 48 h; for CC50: read-out: LC50 (the source's name); procedure, shortened: as §1
[16] = Antitumor activity against human LOXIMVI cells after 48 hrs by Sulforhodamine B assay; conditions: LOX IMVI; for CC50: read-out: LC50 (the source's name); procedure, shortened: as §1
T47D = test: Antitumor activity against human T47D cells after 48 hrs by Sulforhodamine B assay; conditions: for CC50: read-out: LC50 (the source's name); procedure, shortened: as §1
[17] = Antitumor activity against human SKOV3 cells after 48 hrs by Sulforhodamine B assay; conditions: SK-OV-3, 48 h; for CC50: read-out: LC50 (the source's name); procedure, shortened: as §1

## Cc1ccc(C2=Nc3c(N)ncnc3NC(c3sc(Cl)nc3Cl)C2)cc1 (stereo unspecified)
[1]
  GI50: 3.72 µM
  CC50: 45.4 µM
[2]
  GI50: 5.89 µM
  CC50: 73.1 µM
MDA-MB-435
  GI50: 1.47 µM
  CC50: 39 µM
[3]
  GI50: 2.44 µM
  CC50: > 100 µM
NCI-H522
  GI50: 4.05 µM
  CC50: 42.1 µM
M14
  GI50: 2.64 µM
  CC50: 35.6 µM
SNB-19
  GI50: 5.51 µM
  LC50: 47.2 µM
A549
  GI50: 5.02 µM
  CC50: 52.5 µM
HOP-62
  GI50: 3.72 µM
  LC50 (concentration giving 50% net cell kill): 48.9 µM
SNB-75
  GI50: 1.63 µM
  LC50 (concentration killing 50% of cells): 38.1 µM
[4]
  GI50: 4.18 µM
  CC50: 42.1 µM
[5]
  GI50: 4.99 µM
  LC50 (concentration causing 50% net cell kill): > 100 µM
MCF7
  GI50: 3.56 µM
  CC50: 97.6 µM
KM12
  GI50: 3.8 µM
  CC50: 40.4 µM
NCI-H460
  GI50: 4.06 µM
  LC50: 49.4 µM
HL-60(TB)
  GI50: 2.04 µM
  CC50: > 100 µM
[6]
  GI50: 4.06 µM
  LC50: > 100 µM
DU-145
  GI50: 11.2 µM
  CC50: 52.4 µM
[7]
  GI50: 3.93 µM
  CC50: 40.6 µM
Malme-3M
  GI50: 6.33 µM
  CC50: 44 µM
IGROV-1
  GI50: 7.08 µM
  CC50: 63.2 µM
K562
  GI50: 1.68 µM
  CC50: > 100 µM
[8]
  GI50: 4.8 µM
  LC50 (concentration killing 50% of cells): 80.7 µM
[9]
  GI50: 10.3 µM
  CC50: 46.8 µM
SR
  GI50: 2.25 µM
  CC50: 76.7 µM
[10]
  GI50: 3.05 µM
  CC50: 50.1 µM
[11]
  GI50: 10.2 µM
  LC50: 46.8 µM
CCRF-CEM
  GI50: 3.21 µM
  CC50: > 100 µM
SK-MEL-28
  GI50: 4.26 µM
  LC50: 42.8 µM
[12]
  GI50: 3.6 µM
  CC50: 43.4 µM
[13]
  GI50: 6.76 µM
  CC50: 48.6 µM
MDA-MB-231
  GI50: 3.86 µM
  LC50 (concentration killing 50% of cells): 42.1 µM
SW-620
  GI50: 3.42 µM
  CC50: 40.7 µM
[14]
  GI50: 3.05 µM
  LC50: 37.2 µM
[15]
  GI50: 2.69 µM
  CC50: 33.1 µM
SK-MEL-5
  GI50: 3.69 µM
  CC50: 37.3 µM
[16]
  GI50: 5.39 µM
  CC50: 43.2 µM
T47D
  GI50: 3.35 µM
  CC50: > 100 µM
[17]
  GI50: 3.6 µM
  CC50: 43 µM

## Nc1ncnc2c1N=C(c1ccc3c(c1)OCO3)CC(c1sc(Cl)nc1Cl)N2 (stereo unspecified)
[1]
  GI50: 4.25 µM
  CC50: 77.5 µM
[2]
  GI50: 5.15 µM
  CC50: > 100 µM
MDA-MB-435
  GI50: 0.35 µM
  CC50: 48.4 µM
[3]
  GI50: 2.35 µM
  CC50: > 100 µM
NCI-H522
  GI50: 2.51 µM
  CC50: 55.3 µM
M14
  GI50: 2.01 µM
  CC50: 44.6 µM
SNB-19
  GI50: 4.83 µM
  LC50: > 100 µM
A549
  GI50: 6.47 µM
  CC50: > 100 µM
HOP-62
  GI50: 5.32 µM
  LC50 (concentration giving 50% net cell kill): 62.6 µM
SNB-75
  GI50: 1.39 µM
  LC50 (concentration killing 50% of cells): 61.4 µM
[4]
  GI50: 3.48 µM
  CC50: 45.6 µM
[5]
  GI50: 4.66 µM
  LC50 (concentration causing 50% net cell kill): > 100 µM
MCF7
  GI50: 2.81 µM
  CC50: > 100 µM
KM12
  GI50: 3.93 µM
  CC50: 73.6 µM
NCI-H460
  GI50: 3.99 µM
  LC50: > 100 µM
HL-60(TB)
  GI50: 36.1 µM
  CC50: > 100 µM
[6]
  GI50: 5.91 µM
  LC50: > 100 µM
DU-145
  GI50: 8.45 µM
  CC50: > 100 µM
[7]
  GI50: 3.79 µM
  CC50: 53.9 µM
Malme-3M
  GI50: 14.3 µM
  CC50: 59.2 µM
IGROV-1
  GI50: 10.4 µM
  CC50: > 100 µM
K562
  GI50: 0.54 µM
  CC50: > 100 µM
[8]
  GI50: 4.86 µM
  LC50 (concentration killing 50% of cells): > 100 µM
[9]
  GI50: 6.11 µM
  CC50: 48.8 µM
SR
  GI50: 1.9 µM
  CC50: > 100 µM
[10]
  GI50: 1.07 µM
  CC50: > 100 µM
[11]
  GI50: 6.03 µM
  LC50: > 100 µM
CCRF-CEM
  GI50: 3.02 µM
  CC50: > 100 µM
SK-MEL-28
  GI50: 7.63 µM
  LC50: 91.6 µM
[12]
  GI50: 3.94 µM
  CC50: 66.8 µM
[13]
  GI50: 14.6 µM
  CC50: > 100 µM
MDA-MB-231
  GI50: 5.81 µM
  LC50 (concentration killing 50% of cells): 55.7 µM
SW-620
  GI50: 2.98 µM
  CC50: > 100 µM
[14]
  GI50: 2.17 µM
  LC50: 63.9 µM
[15]
  GI50: 2.22 µM
  CC50: 33.6 µM
SK-MEL-5
  GI50: 3.43 µM
  CC50: 40.8 µM
[16]
  GI50: 7.02 µM
  CC50: 75.6 µM
T47D
  GI50: 5.36 µM
  CC50: > 100 µM
[17]
  GI50: 2.78 µM
  CC50: > 100 µM
